Data taken from ChEMBL document CHEMBL3400072, “Synthesis, biological evaluation and docking analysis of a new series of methylsulfonyl and sulfamoyl acetamides and ethyl acetates as potent COX-2 inhibitors” (Bioorg Med Chem, 2015).
Activity calls are given as the source filed them. The rule behind the calls is not given here.

Assays:
[1] = tested on: Mus musculus; experiment: Analgesic activity in Swiss albino mouse model assessed as reduction of acetic acid-induced writhes at 10 mg/kg, po administered 30 mins prior to acetic acid challenge measured after 5 mins for 10 mins relative to vehicle-treated control; assay type: functional; parameters: scale not given: the % may be the effect or the level left
Procedure, shortened: (§1)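 Male Swiss albino mice (23–25 g), standard diet and water ad libitum, 23 °C, 12 h light/dark cycle. Oral dosing (1–40 mg/kg range), with carboxymethylcellulose (CMC) as vehicle, 30 min before ip injection of 0.6% acetic acid (10 mL/kg). Stretching movements counted for 10 min, beginning 5 min after acetic acid. Results given as writhe count and % reduction versus vehicle-treated mice.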

[2] = tested on: Mus musculus; experiment: Analgesic activity in Swiss albino mouse model assessed as reduction of acetic acid-induced writhes at 3 mg/kg, po administered 30 mins prior to acetic acid challenge measured after 5 mins for 10 mins relative to vehicle-treated control; assay type: functional; parameters: scale not given: the % may be the effect or the level left; procedure, shortened: as §1
[3] = target: T1, Prostaglandin G/H synthase 2 (Homo sapiens) (UniProt P35354); conditions: at 10 µM
T1 sequence (whole entry): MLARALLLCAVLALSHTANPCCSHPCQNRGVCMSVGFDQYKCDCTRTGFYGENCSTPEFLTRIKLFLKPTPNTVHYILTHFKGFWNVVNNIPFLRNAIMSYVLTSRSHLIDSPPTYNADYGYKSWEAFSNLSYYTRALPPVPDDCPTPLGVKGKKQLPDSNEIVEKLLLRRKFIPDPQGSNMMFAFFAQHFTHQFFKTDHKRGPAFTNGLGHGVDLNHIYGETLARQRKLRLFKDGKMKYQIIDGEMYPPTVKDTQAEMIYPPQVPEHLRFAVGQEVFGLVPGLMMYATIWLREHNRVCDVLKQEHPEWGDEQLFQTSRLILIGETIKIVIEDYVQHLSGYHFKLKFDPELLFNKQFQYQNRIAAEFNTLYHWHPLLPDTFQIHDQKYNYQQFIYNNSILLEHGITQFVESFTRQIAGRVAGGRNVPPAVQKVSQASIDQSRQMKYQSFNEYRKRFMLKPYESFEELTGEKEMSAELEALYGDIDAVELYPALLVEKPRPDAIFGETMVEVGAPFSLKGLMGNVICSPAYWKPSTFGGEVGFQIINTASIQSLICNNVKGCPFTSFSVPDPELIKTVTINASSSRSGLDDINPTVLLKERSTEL

[4] = target: T2, Prostaglandin G/H synthase 2 (Homo sapiens, UniProt P35354); experiment: Inhibition of human recombinant COX2 using […] as substrate after 10 mins by EIA
T2 sequence (P35354 whole entry): T1 sequence (whole entry)

[5] = tested on: Mus musculus; experiment: Analgesic activity in Swiss albino mouse model assessed as reduction of acetic acid-induced writhes at 30 mg/kg, po administered 30 mins prior to acetic acid challenge measured after 5 mins for 10 mins relative to vehicle-treated control; assay type: functional; parameters: scale not given: the % may be the effect or the level left; procedure, shortened: as §1
[6] = target: T3, Prostaglandin G/H synthase 1 (Ovis aries) (UniProt P05979); conditions: at 10 µM
T3 sequence (whole entry): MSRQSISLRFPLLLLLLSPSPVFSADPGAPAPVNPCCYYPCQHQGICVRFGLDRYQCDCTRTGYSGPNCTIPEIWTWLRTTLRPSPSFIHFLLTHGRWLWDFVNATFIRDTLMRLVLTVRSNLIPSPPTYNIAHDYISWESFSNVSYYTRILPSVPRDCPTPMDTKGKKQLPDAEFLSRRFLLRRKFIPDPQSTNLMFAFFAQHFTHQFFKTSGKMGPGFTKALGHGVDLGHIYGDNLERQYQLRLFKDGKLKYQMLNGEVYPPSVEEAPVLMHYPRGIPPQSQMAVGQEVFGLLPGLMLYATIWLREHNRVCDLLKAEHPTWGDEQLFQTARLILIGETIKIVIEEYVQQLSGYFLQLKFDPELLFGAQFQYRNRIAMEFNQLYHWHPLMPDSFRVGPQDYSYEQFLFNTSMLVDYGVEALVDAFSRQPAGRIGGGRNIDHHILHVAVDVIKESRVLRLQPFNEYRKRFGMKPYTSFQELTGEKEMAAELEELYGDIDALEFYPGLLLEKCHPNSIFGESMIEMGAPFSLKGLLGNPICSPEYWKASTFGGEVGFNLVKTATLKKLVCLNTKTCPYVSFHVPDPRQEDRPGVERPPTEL

[7] = tested on: Mus musculus; experiment: Analgesic activity in Swiss albino mouse model assessed as reduction of acetic acid-induced writhes at 20 mg/kg, po administered 30 mins prior to acetic acid challenge measured after 5 mins for 10 mins relative to vehicle-treated control; assay type: functional; parameters: scale not given: the % may be the effect or the level left; procedure, shortened: as §1
[8] = tested on: Mus musculus; experiment: Analgesic activity in Swiss albino mouse model assessed as reduction of acetic acid-induced writhes at 40 mg/kg, po administered 30 mins prior to acetic acid challenge measured after 5 mins for 10 mins relative to vehicle-treated control; assay type: functional; parameters: scale not given: the % may be the effect or the level left; procedure, shortened: as §1
[9] = tested on: Mus musculus; experiment: Analgesic activity in po dosed Swiss albino mouse model assessed as reduction of acetic acid-induced writhes administered 30 mins prior to acetic acid challenge measured after 5 mins for 10 mins relative to vehicle-treated control; assay type: functional, organism-based; procedure, shortened: as §1

inhibition [3] [%]	IC50 [4] [µM]	inhibition [6]	Compound	Activity [1] [%]	Activity [2] [%]	Activity [5] [%]	Activity [7] [%]	Activity [8] [%]	Activity [9]
65			CCCNC(=O)Cc1cc(-c2ccc(S(C)(=O)=O)cc2)n(-c2ccc(F)cc2)c1C	29.9	10.2				
96	5.78	inactive	CCCNC(=O)Cc1cc(-c2ccc(S(N)(=O)=O)cc2)n(-c2cccc(F)c2)c1C			12.2			
65			Cc1c(CC(=O)O)cc(-c2ccc(S(N)(=O)=O)cc2)n1-c1cccc(F)c1	9.5					
48			Cc1c(CC(=O)NC(C)C)cc(-c2ccc(S(N)(=O)=O)cc2)n1-c1ccc(F)cc1	36.5	16.1	43.7			
			Cc1ccc(-c2cc(C(F)(F)F)nn2-c2ccc(S(N)(=O)=O)cc2)cc1 [CELECOXIB]	57.4					
95	4.91	36%	Cc1c(CC(=O)NC(C)C)cc(-c2ccc(S(C)(=O)=O)cc2)n1-c1ccc(F)cc1	12.2		48.7			
74	7		Cc1c(CC(=O)NC(C)C)cc(-c2ccc(S(C)(=O)=O)cc2)n1-c1cccc(F)c1	3.6		25.3			
82	1.07	inactive	CCOC(=O)Cc1cc(-c2ccc(S(N)(=O)=O)cc2)n(-c2ccc(F)cc2)c1C	10.4			24.8	62.3	Dose-dependent effect
89	0.92	inactive	CCOC(=O)Cc1cc(-c2ccc(S(N)(=O)=O)cc2)n(-c2cccc(F)c2)c1C	26		33.5			
49			Cc1c(CC(=O)NC(C)C)cc(-c2ccc(S(N)(=O)=O)cc2)n1-c1cccc(F)c1	29.3	11.5	31.6			
65			Cc1c(CC(=O)O)cc(-c2ccc(S(N)(=O)=O)cc2)n1-c1ccc(F)cc1	16.9			33.1	49.1	
62			CCCNC(=O)Cc1cc(-c2ccc(S(N)(=O)=O)cc2)n(-c2ccc(F)cc2)c1C	8.3	3.9	39.1			
43			CCCNC(=O)Cc1cc(-c2ccc(S(C)(=O)=O)cc2)n(-c2cccc(F)c2)c1C	12.2		9.9			
